Results from ChEMBL document CHEMBL3045731, “Facile synthesis and herbicidal evaluation of 4H-3,1-benzoxazin-4-ones and 3H-quinazolin-4-ones with 2-phenoxymethyl substituents” (Molecules, 2012).

What was measured:
Brassica napus [1] = assay: Herbicidal activity against Brassica napus (oilseed rape) assessed as inhibition of root elongation after 5 days by petri dish culture method; assay type: functional, organism-based
Brassica napus [2] = assay: Herbicidal activity against Brassica napus (oilseed rape) assessed as inhibition of root growth at 10 mg/L after 5 days by petri dish culture method relative to control; assay type: functional; conditions: 120 h, read-out: GI
Method in brief: (§1)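 Test solutions were made in DMF, emulsified with Tween 80, and diluted with water, then added to Petri dishes lined with two filter papers. Twenty rape and twenty barnyard grass seeds were incubated 5 days at 23 ± 1 °C, 60 ± 5% humidity, 10 Klux, 12 h/day light. Mean length of 10 roots and 10 stems gave percent inhibition versus distilled-water controls.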

Brassica napus [3] = assay: Herbicidal activity against Brassica napus (oilseed rape) assessed as inhibition of root growth at 1 mg/L after 5 days by petri dish culture method relative to control; assay type: functional; conditions: 120 h, read-out: GI; method in brief: as §1
Echinochloa crus-galli [4] = assay: Herbicidal activity against Echinochloa crus-galli (barnyard grass) assessed as inhibition of stalk growth at 10 mg/L after 5 days by petri dish culture method relative to control; assay type: functional; conditions: 120 h, read-out: GI; method in brief: as §1
Echinochloa crus-galli [5] = assay: Herbicidal activity against Echinochloa crus-galli (barnyard grass) assessed as inhibition of root growth at 1 mg/L after 5 days by petri dish culture method relative to control; assay type: functional; conditions: 120 h, read-out: GI; method in brief: as §1
Echinochloa crus-galli [6] = assay: Herbicidal activity against Echinochloa crus-galli (barnyard grass) assessed as inhibition of root growth at 10 mg/L after 5 days by petri dish culture method relative to control; assay type: functional; conditions: 120 h, read-out: GI; method in brief: as §1
Brassica napus [7] = assay: Herbicidal activity against Brassica napus (oilseed rape) assessed as inhibition of stalk growth at 10 mg/L after 5 days by petri dish culture method relative to control; assay type: functional; conditions: 120 h, read-out: GI; method in brief: as §1
Echinochloa crus-galli [8] = assay: Herbicidal activity against Echinochloa crus-galli (barnyard grass) assessed as inhibition of stalk growth at 1 mg/L after 5 days by petri dish culture method relative to control; assay type: functional; conditions: 120 h, read-out: GI; method in brief: as §1
Brassica napus [9] = assay: Herbicidal activity against Brassica napus (oilseed rape) assessed as inhibition of stalk growth at 1 mg/L after 5 days by petri dish culture method relative to control; assay type: functional; conditions: 120 h, read-out: GI; method in brief: as §1

Question: How did the IC50 (Brassica napus [1]) turn out when `Nn1c(COc2ccc(Cl)cc2Cl)nc2ccccc2c1=O` was run?
Answer: The IC50 was 224.37 µmol.

Question: With `O=c1oc(COc2ccc(Cl)cc2Cl)nc2cc(Cl)ccc12` as the molecule, how does the IC50 (Brassica napus [1]) read?
Answer: Its IC50 is 11.05 µmol.

Question: With `O=c1oc(COc2ccc(Cl)cc2Cl)nc2cccc(Cl)c12` as the molecule, how does the IC50 (Brassica napus [1]) read?
Answer: Its IC50 is 43.54 µmol.

Question: How did the IC50 (Brassica napus [1]) turn out when `COc1cc2nc(COc3ccc(Cl)cc3Cl)oc(=O)c2cc1OC` was run?
Answer: The IC50 was 142.22 µmol.

Question: `O=c1oc(COc2ccc(Cl)cc2Cl)nc2ccccc12` was tested. Which IC50 (Brassica napus [1]) did it give?
Answer: Its IC50 is 10.34 µmol.

Question: With `COc1ccc(Cl)cc1Cl` as the molecule, how does the inhibition of growth at 10 µg/mL (Brassica napus [2]) read?
Answer: Its inhibition of growth at 10 µg/mL is 100%.

Question: And the IC50 (Brassica napus [1])?
Answer: Its IC50 is 6.06 µmol.

Question: What about the inhibition of growth at 1 µg/mL (Brassica napus [3]) of the same molecule?
Answer: Its inhibition of growth at 1 µg/mL is 91%.

Question: And the inhibition of growth at 10 µg/mL (Echinochloa crus-galli [4])?
Answer: Its inhibition of growth at 10 µg/mL is 76.2%.

Question: What about the inhibition of growth at 1 µg/mL (Echinochloa crus-galli [5]) of the same molecule?
Answer: Its inhibition of growth at 1 µg/mL is 67.3%.

Question: What about the inhibition of growth at 10 µg/mL (Echinochloa crus-galli [6]) of the same molecule?
Answer: Its inhibition of growth at 10 µg/mL is 99.1%.

Question: And the inhibition of growth at 10 µg/mL (Brassica napus [7])?
Answer: The inhibition of growth at 10 µg/mL was 93.6%.

Question: And the inhibition of growth at 1 µg/mL (Echinochloa crus-galli [8])?
Answer: Its inhibition of growth at 1 µg/mL is 45.5%.

Question: And the inhibition of growth at 1 µg/mL (Brassica napus [9])?
Answer: Its inhibition of growth at 1 µg/mL is 89.1%.

Question: For `Nn1c(COc2ccc(Cl)cc2Cl)nc2c(Cl)cccc2c1=O`, which inhibition of growth at 10 µg/mL (Brassica napus [2]) is on record?
Answer: Its inhibition of growth at 10 µg/mL is 98.2%.

Question: What about the IC50 (Brassica napus [1]) of the same molecule?
Answer: Its IC50 is 27.23 µmol.

Question: What about the inhibition of growth at 1 µg/mL (Brassica napus [3]) of the same molecule?
Answer: Its inhibition of growth at 1 µg/mL is 93.6%.

Question: What about the inhibition of growth at 10 µg/mL (Echinochloa crus-galli [4]) of the same molecule?
Answer: Its inhibition of growth at 10 µg/mL is 38.1%.

Question: And the inhibition of growth at 1 µg/mL (Echinochloa crus-galli [5])?
Answer: Its inhibition of growth at 1 µg/mL is 24.3%.

Question: And the inhibition of growth at 10 µg/mL (Echinochloa crus-galli [6])?
Answer: The inhibition of growth at 10 µg/mL was 68.5%.

Question: And the inhibition of growth at 10 µg/mL (Brassica napus [7])?
Answer: Its inhibition of growth at 10 µg/mL is 95.7%.

Question: What about the inhibition of growth at 1 µg/mL (Echinochloa crus-galli [8]) of the same molecule?
Answer: Its inhibition of growth at 1 µg/mL is -7.2%.

Question: And the inhibition of growth at 1 µg/mL (Brassica napus [9])?
Answer: Its inhibition of growth at 1 µg/mL is 92.3%.

Question: How did the IC50 (Brassica napus [1]) turn out when `O=c1oc(COc2ccc(Cl)cc2)nc2ccccc12` was run?
Answer: The IC50 was 30.37 µmol.

Question: `Cn1c(COc2ccc(Cl)cc2)nc2cccc(Cl)c2c1=O` was tested. Which IC50 (Brassica napus [1]) did it give?
Answer: Its IC50 is 201.13 µmol.

Question: `Cn1c(COc2ccc(Cl)cc2Cl)nc2c(Cl)cccc2c1=O` was tested. Which inhibition of growth at 10 µg/mL (Brassica napus [2]) did it give?
Answer: The inhibition of growth at 10 µg/mL was 44.5%.

Question: What about the inhibition of growth at 1 µg/mL (Brassica napus [3]) of the same molecule?
Answer: The inhibition of growth at 1 µg/mL was 32.3%.

Question: And the inhibition of growth at 10 µg/mL (Echinochloa crus-galli [4])?
Answer: Its inhibition of growth at 10 µg/mL is 0%.

Question: What about the inhibition of growth at 1 µg/mL (Echinochloa crus-galli [5]) of the same molecule?
Answer: Its inhibition of growth at 1 µg/mL is 12.3%.

Question: What about the inhibition of growth at 10 µg/mL (Echinochloa crus-galli [6]) of the same molecule?
Answer: The inhibition of growth at 10 µg/mL was 34.6%.

Question: And the inhibition of growth at 10 µg/mL (Brassica napus [7])?
Answer: Its inhibition of growth at 10 µg/mL is -2.4%.

Question: And the inhibition of growth at 1 µg/mL (Echinochloa crus-galli [8])?
Answer: The inhibition of growth at 1 µg/mL was 1.4%.

Question: And the inhibition of growth at 1 µg/mL (Brassica napus [9])?
Answer: The inhibition of growth at 1 µg/mL was -8.8%.

Question: `O=c1oc(COc2ccc(Cl)cc2Cl)nc2ccc(Cl)cc12` was tested. Which IC50 (Brassica napus [1]) did it give?
Answer: Its IC50 is 10.73 µmol.

Question: For `O=c1oc(COc2ccc(Cl)cc2)nc2ccc(Cl)cc12`, which IC50 (Brassica napus [1]) is on record?
Answer: Its IC50 is 22.32 µmol.

Question: With `COc1cc2nc(COc3ccc(Cl)cc3)oc(=O)c2cc1OC` as the molecule, how does the IC50 (Brassica napus [1]) read?
Answer: Its IC50 is 80.14 µmol.

Question: With `O=c1oc(COc2ccc(Cl)cc2)nc2cccc(Cl)c12` as the molecule, how does the IC50 (Brassica napus [1]) read?
Answer: Its IC50 is 138.24 µmol.

Question: Which IC50 (Brassica napus [1]) does the source give for `COc1cc2nc(COc3ccc(Cl)cc3Cl)n(N)c(=O)c2cc1OC` here?
Answer: The IC50 was 167.59 µmol.
